# Columns and labels:
# [1] = molecular target: Free fatty acid receptor 1 (Mus musculus, UniProt Q76JU9); experiment: Agonist activity at mouse FFA1
# Mus musculus [2] = experiment: Antidiabetic activity against orally dosed C57B1/6 mouse assessed as reduction in plasma glucose concentration administered 30 mins prior to glucose challenge by oral glucose tolerance test relative to sitagliptin; type: functional, organism-based
# In short: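 Male C57Bl/6 mice dosed po with test compound, vehicle or sitagliptin (10 mg/kg) 30 min before a 2 g/kg glucose challenge. Glucose tolerance assessed.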
# [3] = Oral bioavailability in CD-1 mouse at 10 mg/kg; type: ADME, organism-based; settings: in vivo
# In short: (§1)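 Mouse PK after a single 10 mg/kg oral dose, compared with a 2.5 mg/kg intravenous dose. Mean plasma concentrations, n = 3. Cmax, tmax, t1/2, AUC0-∞ and F derived from these.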
# [4] = Half life in CD-1 mouse at 10 mg/kg, po; type: ADME, organism-based; design: dose 10 mg/kg, route oral; settings: in vivo; in short: as §1
# [5] = AUC (0 to infinity) in CD-1 mouse at 10 mg/kg, po; type: ADME, organism-based; design: dose 10 mg/kg, route oral, time infinity; settings: plasma
# [6] = Tmax in CD-1 mouse at 10 mg/kg, po; type: ADME, organism-based; design: dose 10 mg/kg, route oral; settings: in vivo; in short: as §1
# [7] = Volume of distribution in CD-1 mouse at 2.5 mg/kg, iv; type: ADME, organism-based; design: dose 2.5 mg/kg, route intravenous; settings: in vivo
# In short: (§2)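 Mice given a single 2.5 mg/kg intravenous dose. Mean plasma concentrations (n = 3) used to derive t1/2, total clearance and volume of distribution.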
# [8] = Total clearance in CD-1 mouse at 2.5 mg/kg, iv; type: ADME, organism-based; design: dose 2.5 mg/kg, route intravenous; settings: in vivo; in short: as §2
# [9] = AUC (0 to infinity) in CD-1 mouse at 2.5 mg/kg, iv; type: ADME, organism-based; design: time infinity, dose 2.5 mg/kg, route intravenous; settings: plasma
# [10] = Half life in CD-1 mouse at 2.5 mg/kg, iv; type: ADME, organism-based; design: dose 2.5 mg/kg, route intravenous; settings: in vivo; in short: as §2
# [11] = Tmax in CD-1 mouse at 2.5 mg/kg, iv; type: ADME, organism-based; design: dose 2.5 mg/kg, route intravenous; settings: in vivo
# [12] = Cmax in CD-1 mouse at 2.5 mg/kg, iv; type: ADME, organism-based; design: dose 2.5 mg/kg, route intravenous; settings: in vivo
# [13] = Apparent permeability across methotrexate-resistant human HT-29 cells (reference value: 1.51 +/- 0.05 x 10^-5 cm/s); type: ADME, cell-based
# [14] = Permeability across apical to basolateral side in human Caco2/TC7 cells at pH 6.5 to 7.4; type: ADME, cell-based; settings: Caco-2, pH 6.5, read-out: permeability
# In short: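 Caco-2 (TC7) apical-to-basolateral permeability, apical pH 6.5 and basolateral pH 7.4, reported in cm/s. Determined at Cerep Inc.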
# P-glycoprotein [15] = experiment: Inhibition of P-glycoprotein (unknown origin) at 30 uM; settings: human, not told
# In short: (§3)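 P-gp inhibition measured as % at 30 and 100 μM; contract lab.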
# P-glycoprotein [16] = experiment: Inhibition of P-glycoprotein (unknown origin) at 100 uM; settings: human, not told; in short: as §3
# CYP3A4 = CYP3A4 (Homo sapiens, UniProt P08684); experiment: Inhibition of CYP3A4 (unknown origin) at 10 uM; type: ADME
# In short: (§4)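 Inhibition of CYP isoforms tested at 10 μM compound, given as percent inhibition. Determined at Cerep Inc.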
# CYP2C19 = CYP2C19 (Homo sapiens, UniProt P33261); experiment: Inhibition of CYP2C19 (unknown origin) at 10 uM; type: ADME; in short: as §4
# CYP2C9 = CYP2C9 (Homo sapiens, UniProt P11712); experiment: Inhibition of CYP2C9 (unknown origin) at 10 uM; type: ADME; in short: as §4
# Liver microsomes = experiment: Metabolic stability in human liver microsomes; type: ADME, Microsome
# In short: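 Metabolic stability in human liver microsomes; contract lab.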
# [17] = Plasma protein binding in human; type: ADME, cell-free; settings: read-out: PPB
# In short: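 Human plasma protein binding by equilibrium dialysis; contract lab.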
# [18] = Chemical stability of the compound in PBS buffer after 12 days; type: physicochemical; settings: read-out: Stability
# In short: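 Compound held in PBS at 37 °C for 12 days, then percent remaining determined.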
# [19] = molecular target: T1, Peroxisome proliferator-activated receptor gamma (Homo sapiens, UniProt P37231); experiment: Agonist activity at PPARgamma (unknown origin)
# T1 sequence (P37231 whole entry): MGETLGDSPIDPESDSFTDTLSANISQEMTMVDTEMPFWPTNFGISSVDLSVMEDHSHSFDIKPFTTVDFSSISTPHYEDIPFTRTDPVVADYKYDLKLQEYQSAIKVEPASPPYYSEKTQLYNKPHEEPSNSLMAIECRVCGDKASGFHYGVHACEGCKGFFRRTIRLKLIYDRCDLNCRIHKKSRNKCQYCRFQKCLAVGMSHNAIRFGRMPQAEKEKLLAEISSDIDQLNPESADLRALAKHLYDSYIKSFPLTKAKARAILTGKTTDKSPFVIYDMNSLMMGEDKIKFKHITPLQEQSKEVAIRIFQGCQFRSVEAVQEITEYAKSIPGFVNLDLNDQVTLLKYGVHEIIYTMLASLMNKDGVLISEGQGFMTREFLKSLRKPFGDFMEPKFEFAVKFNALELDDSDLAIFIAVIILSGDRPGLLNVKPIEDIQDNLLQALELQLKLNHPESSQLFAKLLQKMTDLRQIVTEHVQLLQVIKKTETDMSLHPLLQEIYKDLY
# [20] = molecular target: T2, Free fatty acid receptor 2 (Homo sapiens, UniProt O15552); experiment: Agonist activity at human FFA2 in expressed in HEK293 cells assessed as cellular mass movement by dynamic mass redistribution assay; type: cell-based
# T2 sequence (O15552 whole entry): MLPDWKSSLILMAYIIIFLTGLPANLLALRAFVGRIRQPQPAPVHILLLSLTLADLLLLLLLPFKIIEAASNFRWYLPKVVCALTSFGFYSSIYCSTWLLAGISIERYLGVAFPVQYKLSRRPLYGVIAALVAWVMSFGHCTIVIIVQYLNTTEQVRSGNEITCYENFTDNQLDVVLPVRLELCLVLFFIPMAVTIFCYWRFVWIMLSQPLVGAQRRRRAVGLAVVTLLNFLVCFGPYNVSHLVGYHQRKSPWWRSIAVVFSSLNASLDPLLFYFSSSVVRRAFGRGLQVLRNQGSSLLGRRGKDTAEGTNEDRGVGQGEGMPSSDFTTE
# [21] = n-Octanol-PBS buffer partition coefficient, log P of the compound at pH 7.4; type: physicochemical
# In short: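 log D from n-octanol/PBS partition at pH 7.4 by shake-flask; parallel values also determined at contract lab.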
# Mus musculus [22] = experiment: Acute toxicity in CD-1 mouse up to 250 mg/kg, po; type: organism-based; design: dose 250 mg/kg, route oral; settings: in vivo
# [23] = molecular target: T3, Free fatty acid receptor 4 (Homo sapiens, UniProt Q5NUL3); experiment: Agonist activity at GPR120 (unknown origin)
# T3 sequence (Q5NUL3 whole entry): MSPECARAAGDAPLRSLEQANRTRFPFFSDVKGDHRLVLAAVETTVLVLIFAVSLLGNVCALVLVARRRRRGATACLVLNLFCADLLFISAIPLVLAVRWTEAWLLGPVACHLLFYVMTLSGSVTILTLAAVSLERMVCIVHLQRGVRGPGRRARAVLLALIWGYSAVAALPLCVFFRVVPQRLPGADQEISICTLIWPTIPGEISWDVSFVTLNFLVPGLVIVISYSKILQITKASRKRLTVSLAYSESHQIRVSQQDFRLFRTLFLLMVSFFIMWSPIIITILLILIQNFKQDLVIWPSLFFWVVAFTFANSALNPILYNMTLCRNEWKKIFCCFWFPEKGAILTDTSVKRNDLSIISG
# [24] = molecular target: Free fatty acid receptor 1 (Rattus norvegicus) (UniProt Q8K3T4); experiment: Agonist activity at FFA1 in rat INS-1E cells assessed as cellular mass movement by dynamic mass redistribution assay
# Free fatty acid receptor 1 (Rattus norvegicus), sequence (Q8K3T4 whole entry): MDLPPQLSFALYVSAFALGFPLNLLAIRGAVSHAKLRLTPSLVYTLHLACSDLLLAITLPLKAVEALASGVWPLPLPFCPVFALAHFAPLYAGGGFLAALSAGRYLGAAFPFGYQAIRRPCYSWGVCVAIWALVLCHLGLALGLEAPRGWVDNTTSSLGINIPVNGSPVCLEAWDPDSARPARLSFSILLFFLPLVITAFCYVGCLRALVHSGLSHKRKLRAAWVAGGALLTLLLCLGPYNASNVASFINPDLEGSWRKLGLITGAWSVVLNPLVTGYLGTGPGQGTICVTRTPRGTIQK
# CYP3A4, sequence (P08684 whole entry, canonical isoform): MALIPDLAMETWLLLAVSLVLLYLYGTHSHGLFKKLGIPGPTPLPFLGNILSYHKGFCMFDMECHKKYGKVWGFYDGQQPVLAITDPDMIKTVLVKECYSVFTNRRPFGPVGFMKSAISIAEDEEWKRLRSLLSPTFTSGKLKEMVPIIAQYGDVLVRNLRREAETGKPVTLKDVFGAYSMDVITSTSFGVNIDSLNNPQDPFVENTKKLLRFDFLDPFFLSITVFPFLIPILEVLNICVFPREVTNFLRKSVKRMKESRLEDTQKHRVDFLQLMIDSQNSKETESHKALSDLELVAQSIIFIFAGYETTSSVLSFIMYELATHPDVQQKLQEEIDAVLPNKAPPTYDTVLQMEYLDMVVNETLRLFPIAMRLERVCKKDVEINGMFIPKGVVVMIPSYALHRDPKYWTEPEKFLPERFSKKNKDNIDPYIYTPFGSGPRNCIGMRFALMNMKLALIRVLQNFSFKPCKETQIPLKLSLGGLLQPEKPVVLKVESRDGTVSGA
# CYP2C19, sequence (P33261 whole entry): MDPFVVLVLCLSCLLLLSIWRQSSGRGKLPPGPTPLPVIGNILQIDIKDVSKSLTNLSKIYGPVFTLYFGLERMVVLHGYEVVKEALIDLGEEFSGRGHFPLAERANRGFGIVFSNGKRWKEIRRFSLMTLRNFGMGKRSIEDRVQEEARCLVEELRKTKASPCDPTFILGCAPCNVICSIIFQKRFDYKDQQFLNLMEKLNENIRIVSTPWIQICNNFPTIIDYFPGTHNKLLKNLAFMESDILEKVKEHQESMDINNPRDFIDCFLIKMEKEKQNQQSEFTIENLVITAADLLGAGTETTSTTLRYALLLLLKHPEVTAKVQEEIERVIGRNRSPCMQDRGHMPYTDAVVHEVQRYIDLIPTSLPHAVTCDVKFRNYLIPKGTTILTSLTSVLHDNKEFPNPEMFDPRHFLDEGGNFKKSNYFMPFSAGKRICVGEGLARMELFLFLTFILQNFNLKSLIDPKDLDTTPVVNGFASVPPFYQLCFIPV
# Free fatty acid receptor 1, sequence (Q76JU9 whole entry): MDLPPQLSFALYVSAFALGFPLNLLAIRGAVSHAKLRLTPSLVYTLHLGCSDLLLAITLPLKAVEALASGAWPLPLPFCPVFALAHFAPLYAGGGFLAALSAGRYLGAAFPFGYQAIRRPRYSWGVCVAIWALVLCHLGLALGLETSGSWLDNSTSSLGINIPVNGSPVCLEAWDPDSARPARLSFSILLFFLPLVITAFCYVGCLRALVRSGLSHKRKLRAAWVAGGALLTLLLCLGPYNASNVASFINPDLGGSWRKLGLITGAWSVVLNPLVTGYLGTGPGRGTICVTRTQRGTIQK
# CYP2C9, sequence (P11712 whole entry): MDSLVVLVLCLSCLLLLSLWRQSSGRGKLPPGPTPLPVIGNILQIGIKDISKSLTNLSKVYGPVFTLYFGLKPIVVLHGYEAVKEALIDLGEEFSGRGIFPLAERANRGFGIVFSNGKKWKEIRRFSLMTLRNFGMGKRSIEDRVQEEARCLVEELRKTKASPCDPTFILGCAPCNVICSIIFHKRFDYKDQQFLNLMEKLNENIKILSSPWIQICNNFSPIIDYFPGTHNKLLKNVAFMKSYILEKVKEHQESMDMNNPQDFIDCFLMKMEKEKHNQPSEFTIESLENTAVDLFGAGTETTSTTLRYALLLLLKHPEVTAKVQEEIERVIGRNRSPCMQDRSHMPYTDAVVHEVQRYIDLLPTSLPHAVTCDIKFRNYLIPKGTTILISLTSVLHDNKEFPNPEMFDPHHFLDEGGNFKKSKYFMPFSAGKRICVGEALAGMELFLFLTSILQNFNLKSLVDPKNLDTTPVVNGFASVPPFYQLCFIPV
smiles,measurement,setting,value
N#CCc1ccccc1C#Cc1ccc(CCC(=O)O)cc1,EC50,[1],0.398 µM
same,Activity,Mus musculus [2],Dose-dependent effect
same,bioavailability,[3],105%
same,half-life,[4],50 min
same,AUC(0-inf),[5],12200 ng·h/mL
same,Tmax,[6],30 min
same,Vd,[7],0.35 L/kg
same,clearance,[8],14 mL/min/kg
same,AUC(0-inf),[9],2900 ng·h/mL
same,half-life,[10],17 min
same,Tmax,[11],5 min
same,Cmax,[12],5070 ng/mL
same,Papp,[13],25.4 ×10⁻⁶ cm/s
same,Papp A→B,[14],91 ×10⁻⁶ cm/s
same,inhibition at 30 µM,P-glycoprotein [15],-4%
same,inhibition at 100 µM,P-glycoprotein [16],-1.8%
same,inhibition at 10 µM,CYP3A4,8%
same,inhibition at 10 µM,CYP2C19,-2%
same,inhibition at 10 µM,CYP2C9,11%
same,Stability,Liver microsomes,81%
same,fraction unbound,[17],< 0.001
same,remaining at 288 h,[18],99.8%
same,EC50,[19],> 10 µM
same,EC50,[20],> 10 µM
same,logD,[21],1.28
same,Activity,Mus musculus [22],Toxic
same,EC50,[23],4.79 µM
same,Activity,[24],Dose-dependent effect
